How the values were obtained:
HeLa [1] = experiment: Antiproliferative activity against human HeLa cells incubated for 72 hrs by MTT assay; format: functional, cell-based; settings: Homo sapiens, HeLa, 72 h
How it was run: (§1)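 Cells seeded at 5000 per well on day 0. Test agents added in five 10-fold dilutions (0.01–100 μM) for a further 72 h, with DMSO ≤0.1% as solvent control. Growth was read by MTT and absorbance converted to percentage growth against untreated cells on the same plate. IC50 came from linear regression on dose–response curves. Quadruplicate points, three independent experiments.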

HepG2 = experiment: Antiproliferative activity against human HepG2 cells incubated for 72 hrs by MTT assay; format: functional, cell-based; settings: Homo sapiens, HepG2, 72 h; how it was run: as §1
SW-620 = experiment: Antiproliferative activity against human SW620 cells incubated for 72 hrs by MTT assay; format: functional, cell-based; how it was run: as §1
[2] = Antiproliferative activity against human MIAPaCa2 cells incubated for 72 hrs by MTT assay; format: functional, cell-based, MIA PaCa-2; settings: Homo sapiens, MIA PaCa-2, 72 h; how it was run: as §1
[3] = Antiproliferative activity against human CEM/0 cells incubated for 72 hrs by MTT assay; format: functional, cell-based, CCRF-CEM; how it was run: as §1
[4] = Antiproliferative activity against mouse L1210/0 cells incubated for 72 hrs by MTT assay; format: functional, cell-based; settings: Mus musculus, L1210/0, 72 h; how it was run: as §1
[5] = Cytotoxicity against African green monkey Vero cells assessed as alteration in cell morphology by microscopy; format: cell-based; settings: chlorocebus sabaeus
How it was run: (§2)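 MCC is the compound concentration causing a microscopically visible alteration of cell morphology in the cultures used for the antiviral assays.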

Sindbis virus = experiment: Antiviral activity against Sindbis virus expressed in African green monkey Vero cells assessed as reduction in cytopathogenicity; format: functional, organism-based
How it was run: (§3)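 Confluent Vero monolayers were inoculated with 100 CCID50 of virus in the presence of 5-fold serial compound dilutions. Cytopathicity was scored once it was complete in untreated infected controls. EC50 is the concentration giving 50% reduction of virus-induced cytopathogenicity.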

Human respirovirus 3 = experiment: Antiviral activity against Parainfluenza virus 3 expressed in African green monkey Vero cells assessed as reduction in cytopathogenicity; format: functional, organism-based; settings: Human respirovirus 3, Vero; how it was run: as §3
Punta Toro virus = experiment: Antiviral activity against Punta Toro virus expressed in African green monkey Vero cells assessed as reduction in cytopathogenicity; format: functional, organism-based; how it was run: as §3
[6] = tested on: Mammalian orthoreovirus 1; experiment: Antiviral activity against Reovirus 1 expressed in African green monkey Vero cells assessed as reduction in cytopathogenicity; format: functional, cell-based; settings: Mammalian orthoreovirus 1, Vero; how it was run: as §3
Coxsackievirus B4 = experiment: Antiviral activity against Coxsackievirus B4 expressed in African green monkey Vero cells assessed as reduction in cytopathogenicity; format: functional, organism-based; settings: Enterovirus B; how it was run: as §3
Human alphaherpesvirus 3 [7] = experiment: Antiviral activity against thymidine kinase deficient Varicella zoster virus 07-1 expressed in HEL cells assessed as reduction in plaque formation incubated for 5 days; format: functional, organism-based; settings: Human alphaherpesvirus 3, 07-1, HEL, 120 h
How it was run: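 Confluent HEL cells in 96-well plates inoculated with TK-deficient VZV strain 07-1 at 20 PFU per well; residual virus removed after 2 h, then varying compound concentrations added in duplicate. EC50 = concentration reducing viral plaque formation by 50% versus untreated controls after 5 days.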

Human alphaherpesvirus 3 [8] = experiment: Antiviral activity against Varicella zoster virus Oka expressed in HEL cells assessed as reduction in plaque formation incubated for 5 days; format: functional, organism-based; settings: Human alphaherpesvirus 3, Oka, 120 h
How it was run: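 Confluent HEL cells were inoculated at 20 PFU per well of VZV. Residual virus was removed after 2 h, then compound dilutions were added in duplicate. EC50 is the concentration reducing plaque formation by 50% versus untreated controls after 5 days.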

[9] = Cytotoxicity against human HEL cells assessed as alteration in cell morphology incubated for 3 days by microscopy; format: cell-based; how it was run: as §2
HEL = experiment: Cytotoxicity against human HEL cells assessed as cell growth reduction incubated for 3 days; format: cell-based; settings: 72 h
How it was run: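 HEL cells were seeded at 5 × 10^3 per well and allowed to proliferate for 24 h before compound-containing medium was added. After 3 days at 37 °C, cells were counted with a Coulter counter. CC50 (50% reduction of proliferation versus untreated controls) was estimated from graphic plots.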

Human betaherpesvirus 5 [10] = experiment: Antiviral activity against Human cytomegalovirus Davis expressed in HEL cells assessed as reduction in plaque formation incubated for 7 days by Giemsa stain based microscopy; format: functional, organism-based; settings: Human betaherpesvirus 5, Davis, 168 h
How it was run: (§4)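 Confluent HEL fibroblasts were infected at 100 PFU per well. After 2 h, residual virus was removed and compound-containing medium added, in duplicate. After 7 days at 37 °C, cells were ethanol-fixed, Giemsa-stained and examined microscopically. EC50 was read from graphic plots of % cytopathogenicity versus concentration.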

Human betaherpesvirus 5 [11] = experiment: Antiviral activity against Human cytomegalovirus AD169 expressed in HEL cells assessed as reduction in plaque formation incubated for 7 days by Giemsa stain based microscopy; format: functional, organism-based; settings: Human betaherpesvirus 5, AD169, HEL, 168 h; how it was run: as §4
[12] = Cytotoxicity against CRFK cells assessed as cell growth reduction incubated for 3 days; format: cell-based, Felis catus; settings: cat, 72 h
HeLa [13] = experiment: Cytotoxicity against human HeLa cells assessed as cell growth reduction incubated for 3 days; format: cell-based; settings: 72 h

Compound | IC50 (HeLa [1]) | IC50 (HepG2) | IC50 (SW-620; Homo sapiens, SW-620, 72 h) | IC50 [2] | IC50 ([3]; Homo sapiens, CCRF-CEM, 72 h) | IC50 [4] | other results
O=C1O/C(=C\Cn2cnc3ccnc(Cl)c32)C(OCc2ccccc2)=C1OCc1ccccc1 (mixture of isomers) | > 100 µM | > 100 µM | > 100 µM | > 100 µM | – | – | –
O=C1NC(O)(CCn2cnc3cncc(Br)c32)C(OCc2ccccc2)=C1OCc1ccccc1 (stereo unspecified) | 77 µM | 66.5 µM | > 100 µM | 48.7 µM | 25 µM | 50 µM | –
O=C1NC(O)(CCn2cnc3cc[nH]c3c2=O)C(OCc2ccccc2)=C1OCc1ccccc1 (stereo unspecified) | 92 µM | > 100 µM | 90.7 µM | 36.6 µM | 87 µM | 107 µM | –
Nc1ncnc2c1ncn2C[C@H](O)CO [(S)-DHPA] | – | – | – | – | – | – | MCC [5]: > 250 µM; EC50 (Sindbis virus): > 250 µM; EC50 (Human respirovirus 3): > 250 µM; EC50 (Punta Toro virus): > 250 µM; EC50 [6]: > 250 µM; EC50 (Coxsackievirus B4): > 250 µM
O=C1O/C(=C\Cn2cnc3ccn(C/C=C4\OC(=O)C(OCc5ccccc5)=C4OCc4ccccc4)c3c2=O)C(OCc2ccccc2)=C1OCc1ccccc1 | 5.6 µM | > 100 µM | 47.2 µM | 26.2 µM | 19 µM | 4.5 µM | MCC [5]: ≥ 20 µM; EC50 (Sindbis virus): > 20 µM; EC50 (Human alphaherpesvirus 3 [7]): 7.6 µM; EC50 (Human alphaherpesvirus 3 [8]): 13.8 µM; EC50 (Human respirovirus 3): > 20 µM; EC50 (Punta Toro virus): 6.7 µM; EC50 [6]: > 20 µM; EC50 (Coxsackievirus B4): > 20 µM
O=C1O/C(=C\Cn2cnc3cncc(Br)c32)C(OCc2ccccc2)=C1OCc1ccccc1 (mixture of isomers) | 15 µM | 46.9 µM | 32.9 µM | 22.6 µM | 5.7 µM | 6.8 µM | –
O=C1NC(O)(CCn2cnc3ccn(CCC4(O)NC(=O)C(OCc5ccccc5)=C4OCc4ccccc4)c3c2=O)C(OCc2ccccc2)=C1OCc1ccccc1 (stereo in doubt; 18) | 17 µM | > 100 µM | – | 5.7 µM | – | 4.4 µM | IC50 ([3]; ccrf-cem): 15 µM; IC50 (SW-620; sw-620): 69.9 µM
COc1nc(OC)c2c(ccn2CCC2(O)NC(=O)C(OCc3ccccc3)=C2OCc2ccccc2)n1 (stereo unspecified) | – | > 100 µM | – | – | 87 µM | – | –
COc1nc(OC)c2c(ccn2C/C=C2\OC(=O)C(OCc3ccccc3)=C2OCc2ccccc2)n1 (mixture of isomers) | 12 µM | > 100 µM | 47.1 µM | 33.9 µM | 4.1 µM | 4.7 µM | MCC at 72 h [9]: ≥ 20 µM; CC50 (HEL): 36.6 µM; EC50 (Human betaherpesvirus 5 [10]): 1.99 µM; EC50 (Human betaherpesvirus 5 [11]): 4.99 µM
O=C1O/C(=C\Cn2cnc3c(Cl)c(F)nc(F)c32)C(OCc2ccccc2)=C1OCc1ccccc1 (mixture of isomers) | > 100 µM | > 100 µM | 50 µM | > 100 µM | – | – | MCC [5]: 20 µM; EC50 (Sindbis virus): > 20 µM; MCC at 72 h [9]: ≥ 100 µM; CC50 (HEL): > 100 µM; EC50 (Human respirovirus 3): > 20 µM; EC50 (Punta Toro virus): 12 µM; EC50 [6]: > 20 µM; EC50 (Human betaherpesvirus 5 [10]): 8.94 µM; Activity [12]: Non-toxic; Activity (HeLa [13]): Non-toxic; EC50 (Human betaherpesvirus 5 [11]): 8.94 µM; EC50 (Coxsackievirus B4): > 20 µM
O=C1O/C(=C\Cn2cnc3c(Cl)c(F)nc(F)c32)C(O)=C1O (mixture of isomers) | > 100 µM | > 100 µM | > 100 µM | > 100 µM | – | – | –
O=C1NC(O)(/C=C\n2cc(I)c3c(Cl)ncnc32)C(OCc2ccccc2)=C1OCc1ccccc1 (stereo unspecified) | > 250 µM | 32.4 µM | 46.9 µM | 22.6 µM | > 250 µM | > 250 µM | –
